The source made the active and inactive calls.
Tests used:
MDA-MB-231 = assay: Antiinvasive activity against human MDA-MB-231 cells assessed as inhibition of cell migration at 100 nM incubated for 22 hrs by H and E staining based matrigel invasion assay; format: functional
Method in brief: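 MDA-MB-231 cells (DMEM, 10% FBS, penicillin/streptomycin) seeded on Matrigel in upper chamber with compound at 100 nM; 200 ng/mL CXCL12 in lower chamber as chemoattractant. Invaded cells at the Matrigel bottom fixed in methanol, H&E stained and counted to give percentage invasion.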

[1] = target: C-X-C chemokine receptor type 4 (Homo sapiens) (UniProt P61073); assay: Binding affinity to human CXCR4 in human MDA-MB-231 cells assessed as inhibition of CXCR4-targeted conjugate formation preincubated with compound followed by biotinylated-TN14003 addition and measured after 45 mins by competition based microscopic analysis; format: cell-based
Method in brief: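 MDA-MB-231 cells in chamber slides preincubated with compound at 1, 10, 100 and 1000 nM. Then fixed in 4% formaldehyde, incubated with 50 nM biotinylated TN14003, and stained with streptavidin–rhodamine. Fluorescence imaged by microscopy and quantified. EC defined as the concentration blocking >50% of probe signal; IC50 obtained by curve fitting.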

Mus musculus [2] = assay: Antiinflammatory activity in JAZ 007850 J:NU mouse assessed as decrease in carrageenan-induced paw edema treated at 10 mg/kg, ip qd starting 30 min after carrageenan challenge measured after 74 hrs
Mus musculus [3] = assay: Antiinflammatory activity in carrageenan-induced JAZ 007850 J:NU mouse model assessed as reduction in infiltration of CXCR-4 expressing cells at 10 mg/kg, ip qd measured after 74 hrs by immunohistochemistry assay; format: functional, organism-based
Method in brief: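 Carrageenan paw edema tissue (male nude mice, 10 mg/kg i.p. daily, harvested 74 h) formalin-fixed, paraffin-embedded, deparaffinized. Antigen retrieval by microwaving in 10 mM sodium citrate pH 6.0. Blocked with hydrogen peroxide, avidin/biotin and horse serum. Anti-CXCR4 antibody at 1:500 overnight at 4 °C, then biotinylated secondary and avidin-biotin complex. Developed with diaminobenzidine, hematoxylin counterstain; H&E sections also examined.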

[4] = Stability in athymic nude-Foxn1 mouse serum measured upto 120 mins by HPLC method; format: ADME, cell-free; settings: 2 h
Method in brief: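 Blood from female athymic nude mice (7 weeks) taken from orbital venous sinus and spun at 13,000 rpm, 6 min, 4 °C. Supernatant mixed 4:1 with 10 mM aqueous compound solution (stock) and held at 36.6 °C. Samples at 0, 5, 15, 30, 60, 120 min passed through 10 kDa filter. Filtrate run on C18 HPLC, acetonitrile/water (0.1% TEA) 3:7, detection at 310 nm. Half-life from one-phase decay fit.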

C-X-C chemokine receptor type 4 (Homo sapiens), sequence (P61073 whole entry): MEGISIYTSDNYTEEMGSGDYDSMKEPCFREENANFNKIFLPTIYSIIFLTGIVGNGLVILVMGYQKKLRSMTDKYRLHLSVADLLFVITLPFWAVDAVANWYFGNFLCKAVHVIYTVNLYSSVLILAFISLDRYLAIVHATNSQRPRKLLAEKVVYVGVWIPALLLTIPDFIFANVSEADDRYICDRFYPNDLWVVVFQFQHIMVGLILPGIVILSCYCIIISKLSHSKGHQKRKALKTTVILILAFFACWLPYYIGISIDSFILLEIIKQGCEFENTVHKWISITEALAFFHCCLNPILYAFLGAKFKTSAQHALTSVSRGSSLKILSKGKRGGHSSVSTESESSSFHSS

SMILES	EC [1] [nM]	t1/2 [4] [h]	inhibition at 0.1 µM (MDA-MB-231) [%]	inhibition (MDA-MB-231)	inhibition (Mus musculus [2])	inhibition (Mus musculus [3])
C[C@@H](NC(=O)[C@@H](N)c1ccccc1)C(=O)N1CCN(C(=O)CCn2ccc3ccncc32)CC1	100		15.7			
C[C@H](C(=O)N[C@@H]1CCN(Cc2ccccc2)C1)N1CCC(C(=O)Nc2cc(O)ccc2Cl)CC1	> 1000			inactive		
O=C(CN1CCC(n2nnc(-c3cccs3)n2)CC1)Nc1ccc(Cn2cncn2)cc1	100		40.9			
O=C(Nc1ccc2c(c1)OCO2)C1CCN(C(=O)NC2CCN(Cc3ccccc3)CC2)CC1	10		9.3			
N=C(N)NCCC[C@H](N)C(=O)NC1CCN(C(=O)CCn2ccc3ccncc32)CC1	1	1.28	78.5		Active	Active

Further lines, with some results ahead:

EC [1] [nM]	t1/2 [4] [h]	SMILES	inhibition at 0.1 µM (MDA-MB-231) [%]	inhibition (MDA-MB-231)	inhibition (Mus musculus [2])	inhibition (Mus musculus [3])
100		N[C@@H](C(=O)NC1CCN(C(=O)CCn2ccc3ccncc32)CC1)c1ccccc1	68.6			
1000		NC(=O)C1CCN(Cc2ccc(NC(=O)CCc3c[nH]c4ccccc34)cc2)CC1		inactive		
1000		O=C(NCCc1c[nH]c2ccccc12)C1CCN(C(=O)Cc2nnc(O)c3ccccc23)CC1		inactive		

Source: ChEMBL document CHEMBL4706496, “Discovery of novel aminopiperidinyl amide CXCR4 modulators through virtual screening and rational drug design” (Eur J Med Chem, 2020)
